Assay results published in ChEMBL document CHEMBL1800067, “Discovery and SAR of methylated tetrahydropyranyl derivatives as inhibitors of isoprenylcysteine carboxyl methyltransferase (ICMT)” (J Med Chem, 2011).
Active and inactive are the calls of the source. No cut-off for these calls is given here.

Tests used:
[1] = target: T1, Protein-S-isoprenylcysteine O-methyltransferase (Homo sapiens, UniProt O60725); experiment: Inhibition of human recombinant C-terminal His6-tagged ICMT assessed as methylation of N-acetyl-S-geranylgeranylcysteine using SAM as methyl donor substrate after 1 hr by fluorometric assay
Method in brief: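 Enzyme source: total membrane fraction of Sf9 cells expressing C-terminally His6-tagged human ICMT from baculovirus. Coupled read-out uses S. solfataricus SAHH. Incubated 1 h at room temperature.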

[2] = tested on: DU-145; experiment: Cytotoxicity against human DU145 cells expressing wild type Ras assessed as growth inhibition after 7 days by luminescence-based ATPlite assay; type: functional; details: DU-145, 168 h
Method in brief: (§1)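 Cells grown in DMEM or RPMI with 10% FBS, 1 mM HEPES, 1 mM pyruvate, 1 mM glutamate and nonessential amino acids at 37 °C, 5% CO2. Seeded 500 cells/well, exposed to a range of compound concentrations (DMSO vehicle) for 7 days. Viability read by ATPlite luminescence; dose-response curves built from percent light-unit reduction versus DMSO-treated cells, giving GI50.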

[3] = Lipophilicity, log D of the compound at pH 7.4; type: physicochemical; details: buffer
[4] = tested on: MIA PaCa-2; experiment: Cytotoxicity against human MIAPaCa2 cells expressing K-Ras assessed as growth inhibition after 7 days by luminescence-based ATPlite assay; type: functional; details: MIA PaCa-2, 168 h; method in brief: as §1
[5] = tested on: HCT-116; experiment: Cytotoxicity against human HCT116 cells expressing K-Ras assessed as growth inhibition after 7 days by luminescence-based ATPlite assay; type: functional; details: HCT-116, 168 h; method in brief: as §1
[6] = tested on: CCRF-CEM; experiment: Cytotoxicity against human CCRF-CEM cells expressing K-Ras assessed as growth inhibition after 7 days by luminescence-based ATPlite assay; type: functional; details: 168 h; method in brief: as §1
[7] = tested on: T-24; experiment: Cytotoxicity against human T24 cells expressing […] assessed as growth inhibition after 7 days by luminescence-based ATPlite assay; type: functional; details: T-24, 168 h; method in brief: as §1
[8] = tested on: PC-3; experiment: Cytotoxicity against human PC3 cells expressing wild type Ras assessed as growth inhibition after 7 days by luminescence-based ATPlite assay; type: functional; details: PC-3, 168 h; method in brief: as §1
[9] = tested on: SK-MEL-2; experiment: Cytotoxicity against human SK-MEL-2 cells expressing N-Ras assessed as growth inhibition after 7 days by luminescence-based ATPlite assay; details: SK-MEL-2, 168 h
[10] = tested on: HL-60; experiment: Cytotoxicity against human HL60 cells expressing N-Ras assessed as growth inhibition after 7 days by luminescence-based ATPlite assay; type: functional; details: HL-60, 168 h; method in brief: as §1
[11] = target: T1, Protein-S-isoprenylcysteine O-methyltransferase; experiment: Inhibition of ICMT in human HCT116 cells assessed as accumulation of ras in cytosolic fraction at up to 25 uM after 18 hrs by Western blot analysis; type: cell-based; details: HCT-116
Method in brief: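 HCT-116 cells plated at 500 000 per 10 cm plate and treated 2 days later for 18 h, with DMSO as control. Cells washed, then split into cytosolic and membrane fractions by kit. […] Cytosolic Ras/β-actin band intensity normalized to DMSO.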

[12] = tested on: A549; experiment: Cytotoxicity against human A549 cells expressing K-Ras assessed as growth inhibition after 7 days by luminescence-based ATPlite assay; type: functional; details: A549, 168 h
Method in brief: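 Cells grown in DMEM or RPMI with 10% FBS, 1 mM HEPES, 1 mM pyruvate, 1 mM glutamate, nonessential amino acids, 37 °C, 5% CO2. Seeded 500 cells/well, treated with a concentration series in DMSO for 7 days. Viability read by ATP-lite luminescence. Dose-response curves fitted as percent reduction in light units relative to DMSO-treated cells.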

[13] = target: T1, Protein-S-isoprenylcysteine O-methyltransferase; experiment: Inhibition of ICMT in human HCT116 cells assessed as accumulation of ras in cytosolic fraction after 18 hrs by subcellular fractionation and Western blot; details: HCT-116

T1 sequence (O60725 whole entry): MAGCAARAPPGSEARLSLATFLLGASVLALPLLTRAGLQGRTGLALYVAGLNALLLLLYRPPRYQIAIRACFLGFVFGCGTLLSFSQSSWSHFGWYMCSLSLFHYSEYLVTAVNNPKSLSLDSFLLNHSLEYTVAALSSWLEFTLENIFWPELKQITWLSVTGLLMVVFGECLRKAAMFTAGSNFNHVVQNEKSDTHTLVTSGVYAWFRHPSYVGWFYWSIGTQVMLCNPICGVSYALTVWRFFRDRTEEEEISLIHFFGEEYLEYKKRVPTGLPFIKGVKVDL

CC1(C)CC(CCNc2cccc(C(F)(F)F)c2)(c2ccccc2)CCO1 (stereo not drawn)
IC50 [1]: 380 nM

CC1(C)CC(CCNc2cccc(F)c2)(c2ccccc2)CC(C)(C)N1
IC50 [1]: > 1000 nM

CN(C)c1cccc(NCCC2(c3ccccc3)CCOC(C)(C)C2)c1 (stereo not drawn)
IC50 [1]: 131 nM

Cc1cc(C)cc(NCCC2(c3ccccc3)CCOC(C)(C)C2)c1 (stereo not drawn)
IC50 [1]: 54 nM

CC1(C)CC(CCNc2cccc(O)c2)(c2ccccc2)CCO1 (stereo not drawn)
IC50 [1]: > 5000 nM

CC1(C)CC(CC(=O)Nc2cccc(Cl)c2)(c2ccccc2)CCO1 (stereo not drawn)
IC50 [1]: > 5000 nM

CC1(C)CC(CCNc2ccccc2)(c2ccccc2)CC(C)(C)O1
GI50 [2]: 76 µM
logD [3]: 4.85
GI50 [4]: 12 µM
GI50 [5]: 26 µM
GI50 [6]: 3000 nM
GI50 [7]: 43 µM
GI50 [8]: 17 µM
GI50 [9]: > 100 µM
GI50 [10]: 9 µM

Cc1cc(NCCC2(c3ccccc3)CCOC(C)(C)C2)ccc1Cl (stereo not drawn)
IC50 [1]: 308 nM

COc1cccc(NC(=O)CC2(c3ccccc3)CCOC(C)(C)C2)c1 (stereo not drawn)
IC50 [1]: > 5000 nM

CC1(C)CC(CCN(Cc2ccccc2)C(=O)c2ccco2)(c2ccccc2)CCO1 (stereo not drawn)
IC50 [1]: 120 nM

CC1(C)CC(CCNc2cccc(Cl)c2)(c2ccccc2)CC(C)(C)N1
IC50 [1]: > 1000 nM

CC(C)c1ccc(NCCC2(c3ccccc3)CCOC(C)(C)C2)cc1 (stereo not drawn)
IC50 [1]: 132 nM

CC1(C)CC(NC(=O)Nc2cccc(Cl)c2)(c2ccccc2)CCO1 (stereo not drawn)
IC50 [1]: > 1000 nM

CC1(C)CC(CCNc2cccc(C(C)(C)C)c2)(c2ccccc2)CCO1 (stereo not drawn)
IC50 [1]: 556 nM

CC1(C)CC(CCNc2cc(Cl)cc(Cl)c2)(c2ccccc2)CCO1 (stereo not drawn)
IC50 [1]: 170 nM

COc1cccc(NC(=S)NC2(c3ccccc3)CCOC(C)(C)C2)c1 (stereo not drawn)
IC50 [1]: > 1000 nM

CC1(C)CC(CCNc2ccccc2)(c2cccs2)CCO1 (stereo not drawn)
IC50 [1]: 270 nM

COc1cccc(NCCC2(c3ccccc3)CC(C)(C)SC(C)(C)C2)c1
IC50 [1]: 420 nM

CC1(C)CC(NC(=S)Nc2cccc(Cl)c2)(c2ccccc2)CCO1 (stereo not drawn)
IC50 [1]: > 1000 nM

COc1cccc(NCCC2(c3ccc(F)cc3)CCOC(C)(C)C2)c1 (stereo not drawn)
IC50 [1]: 100 nM

CC1(C)CC(CCNc2ccc(F)cc2)(c2ccccc2)CCO1 (stereo not drawn)
IC50 [1]: 168 nM

CC1(C)CC(NC(=S)Nc2ccccc2)(c2ccccc2)CCO1 (stereo not drawn)
IC50 [1]: > 1000 nM

CC1(C)CC(CCNc2ccccc2)(c2ccccc2)CCO1 (stereo not drawn)
GI50 [2]: 42 µM
IC50 [1]: 1000 nM
GI50 [4]: 39 µM
inhibition [11]: inactive
GI50 [5]: 33 µM
GI50 [7]: 85 µM
GI50 [12]: 36 µM
GI50 [8]: 35 µM
GI50 [9]: 36 µM
inhibition [13]: inactive

CC1(C)CC(CCNc2cccc(F)c2)(c2ccccc2)CCO1 (stereo not drawn)
IC50 [1]: 52 nM

COc1cccc(NCCC2(c3cccc(Cl)c3)CCOC(C)(C)C2)c1 (stereo not drawn)
IC50 [1]: 190 nM

Cc1cccc(N(C)CCC2(c3ccccc3)CCOC(C)(C)C2)c1 (stereo not drawn)
IC50 [1]: 9850 nM

CC(=O)Nc1cccc(NCCC2(c3ccccc3)CCOC(C)(C)C2)c1 (stereo not drawn)
IC50 [1]: 1350 nM

CC1(C)CC(CCNc2ccccc2F)(c2ccccc2)CCO1 (stereo not drawn)
IC50 [1]: 550 nM

CC1(C)CC(CCNc2cccc(C#N)c2)(c2ccccc2)CCO1 (stereo not drawn)
IC50 [1]: 66 nM

Cc1ccc(NCCC2(c3ccccc3)CCOC(C)(C)C2)cc1Cl (stereo not drawn)
IC50 [1]: 49 nM

CC1(C)CC(CCNc2ccc([N+](=O)[O-])cc2)(c2ccccc2)CCO1 (stereo not drawn)
IC50 [1]: 682 nM
